Values joined by “and” are separate entries in the source; they are usually repeats but may differ in a detail not shown here. Equal entries are not always repeated.
Key:
Assay type in all cases: in vivo, B6C3F1 mice
[1] = PFAS concentration in serum; conditions: 5%, dermal, 28 days
Summary of the method: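 Serum came by cardiac puncture about 24 h after the final daily ear dose (25 μl/ear, acetone vehicle; female B6C3F1 mice). Samples underwent solid-phase extraction and LC/MS/MS. Short-chain analytes were quantified as linear isomer only; the legacy comparator was quantified as linear plus branched. Data are mean ± SE of 4–5 mice, one-way ANOVA with Dunnett's vs vehicle.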

[2] = tested on: ear pinna; assay: Skin; conditions: dermal, 28 days
Summary of the method: (§1)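 Dosing was daily topical to both dorsal ears (25 μl/ear, acetone vehicle) in female B6C3F1 mice. Liver caudate lobe or half ear pinna was stored in RNAlater and homogenized in RLT buffer. RNA was isolated on RNeasy columns with DNase, and 1–2 μg was reverse-transcribed. TaqMan real-time PCR was read as 2−ΔΔCT vs vehicle, normalized to β-actin. Statistics: ANOVA/Dunnett's, or Kruskal-Wallis/Dunn's for unequal variance.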

[3] = tested on: auricular draining lymph nodes (dLNs); assay: Draining lymph node phenotyping by flow cytometry after 28-day dermal exposure; conditions: 28 days
Summary of the method: (§2)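 Female B6C3F1 mice (5/group) received 25 μl/ear daily to the dorsal ears in acetone. About 24 h after the last dose, tissues went into RPMI: both auricular dLNs, half spleen and one ear pinna. Single-cell suspensions were acquired on an LSR II, with populations gated per supplemental strategy and FMO gating controls. Results are mean ± SE, n=5, by one-way ANOVA.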

[4] = tested on: liver (caudate); assay: Liver gene expression; conditions: dermal, 28 days
Summary of the method: as §1

[5] = tested on: kidney, spleen; assay: Kidney and spleen histopathology after 28-day dermal exposure; conditions: 1.25–5%, 28 days, data not shown
Summary of the method: (§3)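 Female B6C3F1 mice (5/group) received 25 μl/ear on the dorsal ear surfaces daily, with acetone as vehicle. Tissues were formalin-fixed about 24 h after the last dose: liver remainder, half spleen, right kidney and half ear pinna. Sections were paraffin-embedded, cut at 5 μm and stained with H&E. A veterinary pathologist read them per STP guideline and graded 1 (minimal) to 5 (severe) by extent.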

[6] = tested on: spleen; assay: Spleen phenotyping by flow cytometry after 28-day dermal exposure; conditions: 28 days
Summary of the method: as §2

[7] = tested on: ear pinna; assay: Ear; conditions: dermal, 28 days, mice affected of 5
Summary of the method: as §3

O=C(O)C(F)(F)C(F)(F)C(F)(F)C(F)(F)F [PFPeA, perfluoropentanoic acid]
PFAS serum concentration vs vehicle [1]: significant increase | skin Krt10 gene expression ([2]; 1.25%): increased | skin Pparγ gene expression ([2]; 1.25%): decreased | skin Pparδ gene expression ([2]; 1.25–5%): no changes | skin Krt10 gene expression ([2]; 2.5%): increased | skin Pparγ gene expression ([2]; 2.5%): decreased | skin Flg gene expression ([2]; 5%): increased | skin Il6 gene expression, increase ([2]; 5%): 2.5 fold | skin Krt10 gene expression ([2]; 5%): increased | skin PPARα gene expression ([2]; 5%): decreased | skin Pparγ gene expression ([2]; 5%): decreased | skin S100a7a gene expression, increase ([2]; 5%): 42.5 fold | skin Serpine1 gene expression, increase ([2]; 5%): 3 fold | skin Tslp gene expression, increase ([2]; 5%): 3 fold | dLN B-cells cell number ([3]; 1.25%): 8.67 ± 0.72 × 10^5 | dLN B-cells frequency ([3]; 1.25%): 14.18 ± 0.59% | dLN CD4^+ cell number ([3]; 1.25%): 2.63 ± 0.27 × 10^6 | dLN CD4^+ frequency ([3]; 1.25%): 42.52 ± 0.79% | dLN CD8^+ cell number ([3]; 1.25%): 18.60 ± 0.18 × 10^5 | dLN CD8^+ frequency ([3]; 1.25%): 30.24 ± 0.44% | dLN CD11b+ cell number ([3]; 1.25%): 7.21 ± 1.61 × 10^4 | dLN CD11b+ frequency ([3]; 1.25%): 1.26 ± 0.29% | dLN CD86 B-cells ([3]; 1.25%): 1140.40 ± 46.06 MFI | dLN CD86 DCs ([3]; 1.25%): 42.60 ± 1.44 MFI x 10^2 | dLN Dendritic Cells cell number ([3]; 1.25%): 6.24 ± 0.42 × 10^4 | dLN Dendritic Cells frequency ([3]; 1.25%): 1.02 ± 0.03% | dLN Eosinophils cell number ([3]; 1.25%): 20.90 ± 7.02 × 10^2 | dLN MHCII B-cells ([3]; 1.25%): 105.00 ± 1.83 MFI × 10^2 | dLN NK cell number ([3]; 1.25%): 3.23 ± 0.30 × 10^4 | dLN NK frequency ([3]; 1.25%): 0.53 ± 0.03% | dLN Neutrophils cell number ([3]; 1.25%): 12.30 ± 1.75 × 10^2 | dLN Total Cellularity ([3]; 1.25%): 6.15 ± 0.57 × 10^6 | dLN B-cells cell number ([3]; 2.5%): 12.60 ± 2.36 × 10^5 | dLN B-cells frequency ([3]; 2.5%): 15.00 ± 0.92 % | dLN CD4^+ cell number ([3]; 2.5%): 3.34 ± 0.55 × 10^6 | dLN CD4^+ frequency ([3]; 2.5%): 39.54 ± 0.62 % | dLN CD8^+ cell number ([3]; 2.5%): 25.00 ± 3.80 × 10^5 | dLN CD8^+ frequency ([3]; 2.5%): 29.96 ± 0.86% | dLN CD11b+ cell number ([3]; 2.5%): 17.00 ± 4.33 × 10^4 | dLN CD11b+ frequency ([3]; 2.5%): 1.92 ± 0.19% | dLN CD86 B-cells ([3]; 2.5%): 1131.40 ± 96.26 MFI | dLN CD86 DCs ([3]; 2.5%): 40.30 ± 1.05 MFI x 10^2 | dLN Dendritic Cells cell number ([3]; 2.5%): 10.40 ± 1.31 × 10^4 | dLN Dendritic Cells frequency ([3]; 2.5%): 1.31 ± 0.15% | dLN Eosinophils cell number ([3]; 2.5%): 81.90 ± 15.70 × 10^2 | dLN MHCII B-cells ([3]; 2.5%): 115.00 ± 6.25 MFI × 10^2 | dLN NK cell number ([3]; 2.5%): 5.52 ± 0.71 × 10^4 | dLN NK frequency ([3]; 2.5%): 0.69 ± 0.07% | dLN Neutrophils cell number ([3]; 2.5%): 19.10 ± 3.38 × 10^2 | dLN Total Cellularity ([3]; 2.5%): 8.45 ± 1.43 × 10^6 | dLN B-cells cell number ([3]; 5%): 17.00 ± 1.58 × 10^5 | dLN B-cells frequency ([3]; 5%): 16.22 ± 0.70 % | dLN CD4^+ cell number ([3]; 5%): 3.99 ± 0.36 × 10^6 | dLN CD4^+ frequency ([3]; 5%): 38.02 ± 0.95 % | dLN CD8^+ cell number ([3]; 5%): 30.20 ± 0.23 × 10^5 | dLN CD8^+ frequency ([3]; 5%): 28.88 ± 0.40% | dLN CD11b+ cell number ([3]; 5%): 24.00 ± 3.48 × 10^4 | dLN CD11b+ frequency ([3]; 5%): 2.26 ± 0.17% | dLN CD86 B-cells ([3]; 5%): 1188.80 ± 47.41 MFI | dLN CD86 DCs ([3]; 5%): 36.80 ± 2.23 MFI x 10^2 | dLN Dendritic Cells cell number ([3]; 5%): 12.60 ± 1.09 × 10^4 | dLN Dendritic Cells frequency ([3]; 5%): 1.21 ± 0.08% | dLN Eosinophils cell number ([3]; 5%): 140.00 ± 23.00 × 10^2 | dLN MHCII B-cells ([3]; 5%): 126.00 ± 6.53 MFI × 10^2 | dLN NK cell number ([3]; 5%): 7.50 ± 0.56 × 10^4 | dLN NK frequency ([3]; 5%): 0.73 ± 0.05% | dLN Neutrophils cell number ([3]; 5%): 22.40 ± 5.58 × 10^2 | dLN Total Cellularity ([3]; 5%): 10.50 ± 0.93 × 10^6 | liver Pltp gene expression ([4]; 2.5%): increase | liver Pparδ expression ([4]; 2.5%): decreasing | liver Serpine1 gene expression, increase ([4]; 2.5%): 8 fold | liver Acox1 gene expression ([4]; 5%): increase | liver Cd36 gene expression, increase ([4]; 5%): 6.5 fold | liver Ehhadh gene expression, increase ([4]; 5%): 8.8 fold | liver Fabp1 gene expression ([4]; 5%): increased | liver Pltp gene expression ([4]; 5%): increase | liver Pparγ expression ([4]; 5%): increasing | liver Pparδ expression ([4]; 5%): decreasing | liver Serpine1 gene expression, increase ([4]; 5%): 11.3 fold | microscopic observations in the kidney or the spleen [5]: No PFPeA, PFHxA, or PFHpA-related microscopic observations | spleen NK cell frequency ([6]; 1.25%): increase | spleen MFI of CD86 on B-cells ([6]; 2.5%): increase | spleen MFI of MHCII on B-cells ([6]; 2.5%): increase | spleen NK cell frequency ([6]; 2.5%): increase | spleen number of CD4^+ T-cells ([6]; 2.5%): significant decrease | spleen number of CD11b + Ly6C− cells ([6]; 2.5%): significant decrease | spleen MFI of CD86 on B-cells ([6]; 5%): increase | spleen MFI of MHCII on B-cells ([6]; 5%): increase | spleen NK cell frequency ([6]; 5%): increase | Ear: Degeneration/regeneration, cartilage, focal, Mild (incidence) ([7]; 1.25%): 0 | Ear: Fibrosis, dermis, focal, Minimal (incidence) ([7]; 1.25%): 0 | Ear: Hyperkeratosis, epidermis, focal, Mild (incidence) ([7]; 1.25%): 0 | Ear: Hyperkeratosis, epidermis, focal, Minimal (incidence) ([7]; 1.25%): 0 | Ear: Hyperplasia, epidermis, focal, Mild (incidence) ([7]; 1.25%): 0 | Ear: Hyperplasia, epidermis, focal, Minimal (incidence) ([7]; 1.25%): 0 | Ear: Inflammation, mixed cell, dermis, Minimal (incidence) ([7]; 1.25%): 0 | Ear: Inflammation, mononuclear cell, dermis, Minimal (incidence) ([7]; 1.25%): 0 | Ear: Necrosis, epidermis, multifocal, Minimal (incidence) ([7]; 1.25%): 0 | Ear: Degeneration/regeneration, cartilage, focal, Mild (incidence) ([7]; 2.5%): 0 | Ear: Fibrosis, dermis, focal, Minimal (incidence) ([7]; 2.5%): 0 | Ear: Hyperkeratosis, epidermis, focal, Mild (incidence) ([7]; 2.5%): 0 | Ear: Hyperkeratosis, epidermis, focal, Minimal (incidence) ([7]; 2.5%): 0 | Ear: Hyperplasia, epidermis, focal, Mild (incidence) ([7]; 2.5%): 0 | Ear: Hyperplasia, epidermis, focal, Minimal (incidence) ([7]; 2.5%): 4/5 and 4 | Ear: Inflammation, mixed cell, dermis, Minimal (incidence) ([7]; 2.5%): 2/5 and 2 | Ear: Inflammation, mononuclear cell, dermis, Minimal (incidence) ([7]; 2.5%): 0 | Ear: Necrosis, epidermis, multifocal, Minimal (incidence) ([7]; 2.5%): 0 | Ear: Degeneration/regeneration, cartilage, focal, Mild (incidence) ([7]; 5%): 0 | Ear: Fibrosis, dermis, focal, Minimal (incidence) ([7]; 5%): 4/5 and 4 | Ear: Hyperkeratosis, epidermis, focal, Mild (incidence) ([7]; 5%): 0 | Ear: Hyperkeratosis, epidermis, focal, Minimal (incidence) ([7]; 5%): 2/5 and 2 | Ear: Hyperplasia, epidermis, focal, Mild (incidence) ([7]; 5%): 3/5 and 3 | Ear: Hyperplasia, epidermis, focal, Minimal (incidence) ([7]; 5%): 2/5 and 2 | Ear: Inflammation, mixed cell, dermis, Minimal (incidence) ([7]; 5%): 4/5 and 4 | Ear: Inflammation, mononuclear cell, dermis, Minimal (incidence) ([7]; 5%): 0 | Ear: Necrosis, epidermis, multifocal, Minimal (incidence) ([7]; 5%): 0

— paper PMC9989852 (Food and chemical toxicology : an international journal …, 2022)
